# The full list was thinned out, with hits kept by preference.
# KDM4C inh = blocks human GASC-1 (KDM4C) demethylase activity | Q9H3R0 | GST-KDM4C 2-372, H3K9me3 peptide, LANCE TR-FRET | inhibition, % at 12.5 µM | hit rate 0.15% among 96,000 | AID 720574;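 active = mean replicate inhibition above about 25%, with at least 55% of replicates also reaching it, limit read from the data, passing the limit was not always enough; inconclusive = only one of those two conditions met; inactive = neither condition met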
# Target sequence (Q9H3R0 2-372 limits assumed): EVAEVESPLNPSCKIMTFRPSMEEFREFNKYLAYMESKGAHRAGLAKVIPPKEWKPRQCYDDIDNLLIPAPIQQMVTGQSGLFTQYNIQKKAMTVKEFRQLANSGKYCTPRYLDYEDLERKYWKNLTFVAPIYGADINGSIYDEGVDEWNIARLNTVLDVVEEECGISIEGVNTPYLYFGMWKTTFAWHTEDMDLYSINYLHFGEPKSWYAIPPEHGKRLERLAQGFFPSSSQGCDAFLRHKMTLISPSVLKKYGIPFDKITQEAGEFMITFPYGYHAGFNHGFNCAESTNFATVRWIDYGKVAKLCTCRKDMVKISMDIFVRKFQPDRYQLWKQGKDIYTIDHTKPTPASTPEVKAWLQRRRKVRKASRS
#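 Material: GST-tagged GASC-1 (JMJD2C) catalytic fragment, aa 2-372. Input: enzyme final amount 10 nM. Medium: HEPES buffer, pH 7.5, plus ascorbate. Reagent: H3K9me3 peptide substrate, Fe(II), 2-oxoglutarate. Doses: single dose. Times: reaction 30 min RT, detection step 1 h RT. Measured by: LANCE TR-FRET. Evaluation: Fall in 671/618 emission ratio as inhibition.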
# IDH1 R132H inh = blocks human IDH1 R132H reductase activity; O75874; diaphorase/resazurin fluorescence, 60 min; inhibition, % at 10 µM; hit rate 0.18% among 70,000; in the data active = inhibition above about 34%; inconclusive = no clear call, values can overlap the other calls; inactive = below about 11%
# T cruzi growth-1 = T. cruzi proliferation inhibition. inhibition, % at 8.34 µM. T. cruzi beta-gal in NIH3T3, GalScreen luminescence, 90 h. hit rate 5.9% among 77,000;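 active = mean inhibition above about 93%, with at least 55% of replicates each passing it, limit read from the data, passing the limit was not always enough; inconclusive = only one of those two conditions holds; inactive = neither condition holds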
# T cruzi growth-2 = blocks T. cruzi growth in NIH3T3 host cells. hit rate 72% among 5,600. inhibition, % at 8.35 µM. shares compounds with T cruzi growth-1. T. cruzi beta-gal in NIH3T3, GalScreen luminescence, 90 h;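 active = mean replicate inhibition above about 95% and at least 55% of replicates individually reaching it, limit read from the data; inconclusive = only one of the two criteria is met; inactive = neither criterion is met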
# T cruzi growth-3 = Trypanosoma cruzi proliferation inhibition. hit rate 21% among 5,600. T. cruzi beta-gal in NIH3T3, GalScreen luminescence, 90 h. shares compounds with T cruzi growth-1. inhibition, % at 2.09 µM;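 active = mean inhibition above about 95%, with at least 55% of replicates also reaching it, limit read from the data; inconclusive = meets just one of the two conditions; inactive = meets neither condition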
# NIH3T3 tox = kills mouse NIH/3T3 fibroblasts. cytotoxicity (signal decrease), % at 8.35 µM. hit rate 14% among 5,600. NIH/3T3 viability, CellTiter-Glo ATP luminescence, 90 h. shares compounds with T cruzi growth-1;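 active = mean signal decrease across replicates above about 35% based on untreated-well scatter, with enough replicates individually passing, limit read from the data; inconclusive = no rule stated though some were filed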
# 3T3 cytotox 2 = kills mouse NIH/3T3 fibroblasts | AID 651744 | NIH/3T3 viability, CellTiter-Glo ATP luminescence, 90 h | inhibition, % at 24.9 µM | hit rate 56% among 5,600 | shares compounds with T cruzi growth-1;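 active = mean loss of cell viability signal at or above a set limit, and enough replicates individually reaching it; inconclusive = meets only the mean limit or only the replicate share; inactive = meets neither condition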
# Numbers stand for hits; n = inactive; u = inconclusive; x = not tested or not shown.
SMILES,KDM4C inh,IDH1 R132H inh,T cruzi growth-1,T cruzi growth-2,T cruzi growth-3,NIH3T3 tox,3T3 cytotox 2
CC(=O)N1CCCCN2[C@H](C1)[C@@H](c1ccc(-c3cccc(C)c3)cc1)[C@@H]2CO,n,x,n,x,x,x,x
FC(F)(F)c1ccc(C2=NCCc3sccc32)cc1,x,n,x,x,x,x,x
C[C@@H](O)C#Cc1ccc([C@H]2[C@H]3CN(S(=O)(=O)Cc4ccccc4)CCCCN3[C@H]2CO)cc1,n,x,n,x,x,x,x
CSc1cccc(NC(=O)CNS(=O)(=O)c2ccc(F)cc2)c1,x,n,x,x,x,x,x
N#C[C@H]1[C@H](c2ccc(C3=CCCCC3)cc2)[C@@H](CO)N1C(=O)c1cccc(F)c1,n,x,98,100,n,n,45
COc1cc(OC)cc(OCC(O)Cn2cnc3ccccc32)c1 (stereo unspecified),x,n,x,x,x,x,x
Cc1ccc(NS(=O)(=O)c2cccc(C(=O)Nc3ccccc3C(=O)O)c2)cc1,x,n,x,x,x,x,x
O=C(c1cccc(F)c1)N1CCCCN2[C@H](CO)[C@@H](c3ccc(-c4ccccc4)cc3)[C@@H]2C1,n,x,106,106,u,n,59
CC(C)CC#Cc1ccc2c(c1)O[C@@H](CN(C)C(=O)Cc1cccnc1)[C@@H](C)CN([C@H](C)CO)S2(=O)=O,n,n,x,x,x,x,x
COc1cccc(-c2ccc3c(c2)[C@H]2[C@H](CCN2C(=O)CN2CCOCC2)[C@@H](CO)N3)c1,n,x,u,n,n,n,n
C[C@@H]1CN([C@H](C)CO)C(=O)c2cc(NC(=O)Nc3ccc(F)cc3)ccc2O[C@@H](C)CCCCO[C@@H]1CN(C)Cc1ccc(C(F)(F)F)cc1,n,n,100.1,n,114.4,n,n
C[C@H]1CN([C@@H](C)CO)S(=O)(=O)c2ccc(/C=C/c3ccccc3)cc2O[C@@H]1CN(C)Cc1ccccc1,n,n,n,x,x,x,x
C[C@@H]1CN([C@@H](C)CO)C(=O)c2cc(NS(=O)(=O)c3ccc(Cl)cc3)ccc2O[C@@H](C)CCCCO[C@@H]1CN(C)C(=O)Nc1ccccc1,n,n,100.2,97.9,n,n,24.2
CO[C@@H]1CN(C)C(=O)c2ccc(NS(=O)(=O)c3ccc(C)cc3)cc2OC[C@H](C)N(Cc2nccs2)C[C@@H]1C,n,n,n,x,x,x,x
COc1ccc(C#Cc2ccc3c(c2)[C@@H]2[C@@H](CCN2S(=O)(=O)c2ccccc2C)[C@@H](CO)N3)cc1,n,x,97,109,n,n,55
C[C@@H]1CN([C@H](C)CO)S(=O)(=O)c2ccc(C3=CCCC3)cc2O[C@@H]1CN(C)Cc1ccncc1,n,x,n,x,x,x,x
C[C@H]1CN([C@@H](C)CO)S(=O)(=O)c2ccc(Br)cc2O[C@@H]1CN(C)Cc1ccncc1,n,n,99,96,n,n,n
C[C@@H]1CN([C@@H](C)CO)C(=O)c2cc(NS(=O)(=O)c3ccc(Cl)cc3)ccc2O[C@@H](C)CCCCO[C@@H]1CN(C)Cc1ccc(C(F)(F)F)cc1,n,n,96,n,116,n,93
C[C@H](CO)N1C[C@H](C)[C@H](CN(C)S(=O)(=O)c2cn(C)cn2)Oc2cc(C#Cc3ccc(F)cc3)ccc2S1(=O)=O,n,n,n,x,x,x,x
O=C(c1ccccc1)N1CC(=O)N(OCc2ccccc2)C1c1cccs1 (stereo unspecified),x,n,x,x,x,x,x
C[C@@H]1CN([C@@H](C)CO)C(=O)c2cc(NC(=O)Nc3ccc4c(c3)OCO4)ccc2O[C@@H](C)CCCCO[C@H]1CN(C)Cc1ccc(C(F)(F)F)cc1,n,n,n,x,x,x,x
CC(C)NC(=O)Nc1ccc2c(c1)CC(=O)N([C@H](C)CO)C[C@H](C)[C@H](CN(C)Cc1ccc(Oc3ccccc3)cc1)O2,n,n,n,x,x,x,x
COc1ccc(S(=O)(=O)N2CC[C@@H]3[C@H]2c2cc(-c4ccccc4F)ccc2N(C)[C@H]3CO)cc1,n,x,n,x,x,x,x
Cc1cccc(S(=O)(=O)N2C[C@@H]3[C@H](c4ccccc42)[C@@H](CO)N3CC2CCCC2)c1,n,x,n,x,x,x,x
Cc1c(C(=O)N(C)C)sc2[nH]c(=O)n(-c3ccccc3C(F)(F)F)c(=O)c12,x,n,x,x,x,x,x
SMILES,KDM4C inh,IDH1 R132H inh,T cruzi growth-1,T cruzi growth-2,T cruzi growth-3,NIH3T3 tox,3T3 cytotox 2
C[C@@H]1CN([C@@H](C)CO)S(=O)(=O)c2ccc(C3=CCCCC3)cc2O[C@H]1CN(C)Cc1ccncc1,n,n,114.0,95.2,106.8,45.7,94.5
CN(C)CC#Cc1ccc([C@@H]2[C@H](CO)N3CCCCN(C(=O)CN(C)C)C[C@@H]23)cc1,n,x,n,x,x,x,x
CS(=O)(=O)N(CC(=O)Nc1ccc(F)cc1)c1ccccc1,x,n,x,x,x,x,x
C[C@@H]1CCCCO[C@@H](CN(C)S(=O)(=O)c2ccccc2)[C@H](C)CN([C@@H](C)CO)C(=O)c2cc(NS(=O)(=O)c3ccc(Cl)cc3)ccc2O1,n,x,115.9,100.9,n,n,n
COc1ccc(CN(C)C[C@@H]2OCCCC[C@@H](C)Oc3ccc(NS(=O)(=O)c4ccccc4)cc3C(=O)N([C@H](C)CO)C[C@@H]2C)cc1,n,x,n,x,x,x,x
Cc1ccc(C(=O)c2oc3ccccc3c2NC(=O)c2cc3ccccc3oc2=O)cc1F,x,n,x,x,x,x,x
COc1ccccc1C#Cc1ccc2c(c1)O[C@H](CN(C)Cc1ccccc1)[C@H](C)CN([C@@H](C)CO)S2(=O)=O,n,n,122.5,104.7,114.7,n,n
O=C(Nc1scc(-c2ccccc2)c1C(=O)NCc1ccco1)c1ccccc1,x,n,x,x,x,x,x
CCCN(C)C[C@@H]1OCCCC[C@H](C)Oc2ccc(NC(=O)C3CCCCC3)cc2C(=O)N([C@@H](C)CO)C[C@@H]1C,n,x,111.5,95.7,n,n,n
COc1cccc(C(=O)Nc2ccc3c(c2)OC[C@@H](C)N(CCc2ccccc2)C[C@@H](C)[C@@H](OC)CN(C)C3=O)c1,n,n,n,x,x,x,x
CC(C)CC#Cc1ccc2c(c1)O[C@@H](CN(C)C(=O)Cc1ccccc1)[C@H](C)CN([C@H](C)CO)S2(=O)=O,n,n,129,105,99,n,107
CN(C)C(=O)c1ccc(-c2ccc3c(c2)[C@H]2[C@H](CCN2C(=O)C2CC2)[C@H](CO)N3C)cc1,n,x,n,x,x,x,x
C[C@@H]1CN([C@H](C)CO)C(=O)c2cc(NS(=O)(=O)c3ccc(Cl)cc3)ccc2O[C@@H](C)CCCCO[C@@H]1CN(C)Cc1ccccc1,n,n,n,x,x,x,x
O=C(CN1CCOCC1)N1CC[C@H]2[C@H](CO)Nc3ccc(-c4ccc(F)cc4)cc3[C@H]21,n,x,n,x,x,x,x
